The source of these data is ChEMBL document CHEMBL3297646, “Structure-activity relationship study of non-steroidal NPC1L1 ligands identified through cell-based assay using pharmacological chaperone effect as a readout” (Bioorg Med Chem, 2014).

Type in all cases: cell-based
Data set [1] concerns the target T1, NPC1-like intracellular cholesterol transporter 1 (Homo sapiens) (UniProt Q9UHC9).
T1 sequence (whole entry): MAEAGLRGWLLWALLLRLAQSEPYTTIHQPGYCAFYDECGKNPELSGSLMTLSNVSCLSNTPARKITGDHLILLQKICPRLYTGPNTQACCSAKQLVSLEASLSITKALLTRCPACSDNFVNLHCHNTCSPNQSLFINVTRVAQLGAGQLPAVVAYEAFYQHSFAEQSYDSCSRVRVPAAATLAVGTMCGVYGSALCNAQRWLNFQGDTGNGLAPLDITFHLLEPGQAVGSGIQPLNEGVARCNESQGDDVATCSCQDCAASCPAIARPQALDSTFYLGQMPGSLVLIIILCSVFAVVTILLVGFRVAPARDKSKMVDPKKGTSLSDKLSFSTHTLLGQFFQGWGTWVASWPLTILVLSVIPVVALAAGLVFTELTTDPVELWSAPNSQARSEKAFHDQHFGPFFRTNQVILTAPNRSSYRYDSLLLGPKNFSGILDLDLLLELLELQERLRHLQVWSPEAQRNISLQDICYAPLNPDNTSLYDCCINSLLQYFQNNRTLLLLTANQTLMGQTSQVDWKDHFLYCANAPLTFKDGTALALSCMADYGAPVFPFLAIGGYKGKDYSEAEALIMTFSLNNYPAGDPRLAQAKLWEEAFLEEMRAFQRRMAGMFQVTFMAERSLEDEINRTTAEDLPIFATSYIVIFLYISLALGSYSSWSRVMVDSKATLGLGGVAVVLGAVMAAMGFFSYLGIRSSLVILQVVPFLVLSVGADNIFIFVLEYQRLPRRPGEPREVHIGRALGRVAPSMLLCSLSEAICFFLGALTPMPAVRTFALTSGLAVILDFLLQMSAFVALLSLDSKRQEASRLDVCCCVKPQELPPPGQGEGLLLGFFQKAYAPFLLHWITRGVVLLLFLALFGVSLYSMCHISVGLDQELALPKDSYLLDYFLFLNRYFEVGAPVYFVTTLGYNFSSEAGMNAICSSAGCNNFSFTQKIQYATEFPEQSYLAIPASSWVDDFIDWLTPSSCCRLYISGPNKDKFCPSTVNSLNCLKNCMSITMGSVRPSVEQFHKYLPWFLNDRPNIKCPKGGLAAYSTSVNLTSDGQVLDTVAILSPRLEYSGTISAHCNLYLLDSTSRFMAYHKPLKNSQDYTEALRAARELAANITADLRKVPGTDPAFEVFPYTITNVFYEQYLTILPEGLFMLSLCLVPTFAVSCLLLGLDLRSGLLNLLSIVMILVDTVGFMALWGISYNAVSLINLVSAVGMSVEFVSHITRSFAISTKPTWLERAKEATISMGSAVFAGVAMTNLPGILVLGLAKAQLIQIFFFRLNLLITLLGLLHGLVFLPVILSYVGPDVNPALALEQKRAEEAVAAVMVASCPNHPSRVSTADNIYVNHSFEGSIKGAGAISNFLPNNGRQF
Nature of the data set: Binding affinity to human GFP-tagged NPC1L1 L1072T/L1168I mutant expressed in HEK293 cells assessed as localization to plasma membrane at 10 uM after 24 hrs by fluorescence microscopic analysis. The gist of the method: (§1)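 HEK293 cells stably expressing EGFP-tagged NPC1L1 L1072T/L1168I were plated on poly-D-lysine-coated glass-bottomed wells (20 µg/mL in PBS) and grown 24 h. They were then exposed to compound at 10 or 30 µM (0.1% final DMSO) and fixed in 3.7% formaldehyde-PBS. Read-out was % of EGFP signal localized to the plasma membrane.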

The target in data set [2] is T1, NPC1-like intracellular cholesterol transporter 1 (Homo sapiens). Briefly: Binding affinity to human GFP-tagged NPC1L1 L1072T/L1168I mutant expressed in HEK293 cells assessed as localization to plasma membrane at 30 uM after 24 hrs by fluorescence microscopic analysis. The method in brief: as §1
Another data set concerns HEK293. Briefly: Cytotoxicity against HEK293 cells transfected with human GFP-tagged NPC1L1 L1072T/L1168I mutant at 30 uM. The conditions noted are these: hek293, 30 µM.
The target in data set [3] is T1, NPC1-like intracellular cholesterol transporter 1 (Homo sapiens). Briefly: Binding affinity to human EGFP-tagged full-length NPC1L1 L1072T/L1168I mutant expressed in HEK293 cells assessed as protein stabilization after 24 hrs by fluorescence assay. The method in brief: (§2)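 Steady-state levels of full-length or NTD-deleted NPC1L1 L1072T/L1168I-GFP were measured in stably expressing HEK293 cells treated with compound at 1–30 µM or vehicle. GFP fluorescence in cell lysates was normalized to total protein by bicinchoninic acid assay. Values are expressed as % of vehicle-treated cells.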

Data set [4] shares this target. Briefly: Binding affinity to human EGFP-tagged NTD-deleted NPC1L1 L1072T/L1168I mutant expressed in HEK293 cells assessed as protein stabilization after 24 hrs by fluorescence assay. The method in brief:
as §2

The source made the active and inactive calls. No cut-off for these calls is given here.

On to `CCCCn1c(=O)c2ccccc2c2cc(C(=O)N(CC)CC)ccc21`, for which the Activity in data set [1] was 1%; in data set [2], 45%.

As for `CCCCn1c(=O)c2ccccc2c2cc(C(=O)N(C)C)ccc21`, the Activity in data set [2] was determined as 4%.

For the compound `CCCCn1c(=O)c2ccccc2c2cc(C(=O)NC(C)(C)C)ccc21`, the Activity in data set [1] stood at 11%; in data set [2], 41%.

With `CCN(C(=O)c1ccc2c(c1)c1c(c(=O)n2C)CCCCC1)C1CC1`, the Activity in data set [2] came out at 0%.

As to `CCCCn1c(=O)c2c(c3cc(C(=O)N(CC)CC)ccc31)CCCC2`, the Activity in data set [1] was found to be 2%; in data set [2], 42%.

For `CCCCn1c(=O)c2ccccc2c2cc(C(=O)NC3CCCC3)ccc21`, in data set [2], the Activity turned out to be 0%.

On to `CCCCn1c(=O)c2ccccc2c2cc(C(=O)NC(C)C)ccc21`, for which the Activity was found to be 0% in data set [1] and 49% in data set [2].

With `CCCCN(CCCC)C(=O)c1ccc2c(c1)c1ccccc1c(=O)n2CCCC`, the Activity was 18% in data set [1] and “Toxic” with HEK293.

As to `CCCCn1c(=O)c2c(c3cc(C(=O)NC(C)(C)C)ccc31)CCCCC2`, in data set [2], the Activity was found to be 1%.

On to `CCN(CC)C(=O)c1ccc2c(c1)c1ccccc1c(=O)n2CC(=O)O`, for which, in data set [2], the Activity was determined as 0%.

Take `CCCCn1c(=O)c2ccccc2c2cc(C(N)=O)ccc21`: the Activity in data set [2] turned out to be 0%.

As for `CCN(CC)C(=O)c1ccc2[nH]c(=O)c3ccccc3c2c1`, in data set [2], the Activity worked out at 0%.

`CCN(C(=O)c1ccc2c(c1)c1c(c(=O)n2Cc2ccccc2)CCCCC1)C1CC1`: the Activity is 0% in data set [1] and 14% in data set [2].

With `CCN(CC)C(=O)c1ccc2c(c1)c1ccccc1c(=O)n2CCCC(=O)N(C)C`, the Activity in data set [2] stood at 0%.

On to `CCCCn1c(=O)c2ccccc2c2cc(C(=O)N3CCCCC3)ccc21`, for which the Activity in data set [1] stood at 0%; in data set [2], 47%.

On to `CCCCn1c(=O)c2c(c3cc(C(N)=O)ccc31)CCCCC2`, for which the Activity in data set [2] was 0%.

In the case of `CCN(C(=O)c1ccc2[nH]c(=O)c3c(c2c1)CCCCC3)C1CC1`, the outcome in data set [3] and in data set [4] was Active. Moreover, the Activity in data set [2] is 0%.

As to `CCCCn1c(=O)c2c(c3cc(C(=O)N(CC)CC)ccc31)CCCCCC2`, the Activity in data set [1] was 5%; in data set [2], 44%.

`CCCCCn1c(=O)c2c(c3cc(C(=O)N(CC)C4CC4)ccc31)CCCCC2`: the results for the Activity in data set [1] and in data set [2] were 3% and 35%, respectively.

On to `CCCCNC(=O)c1ccc2c(c1)c1c(c(=O)n2CCCC)CCCCC1`, for which the Activity in data set [1] is 0%; in data set [2], 18%.

For `CCCCn1c(=O)c2ccccc2c2cc(C(=O)NC3CC3)ccc21`, the Activity in data set [1] is 14%; in data set [2], 55%.

With `CCCCn1c(=O)c2c(c3cc(C(=O)N(CC)CC)ccc31)CCC2`, the Activity in data set [1] was determined as 1%; in data set [2], 15%.

Regarding `CCCn1c(=O)c2c(c3cc(C(=O)N(CC)C4CC4)ccc31)CCCCC2`, the Activity in data set [1] amounted to 0%; in data set [2], 39%.

Take `CCCCn1c(=O)c2c(c3cc(C(=O)N4CCCC4)ccc31)CCCCC2`: the figures for the Activity in data set [1] and in data set [2] were 1% and 33%, respectively.

Consider `CCCCn1c(=O)c2c(c3cc(C(=O)N(CC)CC)ccc31)CCCCC2`, for which the Activity in data set [1] amounted to 14%; in data set [2], 42%.

For `CCN(CC)C(=O)c1ccc2c(c1)c1ccccc1c(=O)n2CC`, the Activity in data set [2] was 4%.

For `CCCCn1c(=O)c2c(c3cc(C(=O)NC4CC4)ccc31)CCCCC2`, the Activity in data set [1] is 3%; in data set [2] it was 49%.

With `CCCCn1c(=O)c2c(c3cc(C(=O)NC4CCCCC4)ccc31)CCCCC2`, the Activity in data set [1] worked out at 2%; in data set [2], 5%.

`CCCCn1c(=O)c2c(c3cc(C(=O)NC(C)C)ccc31)CCCCC2`: the Activity is 0% in data set [1] and 25% in data set [2].

As to `CCN(CC)C(=O)c1ccc2c(c1)c1ccccc1c(=O)n2C`, the Activity in data set [2] stood at 0%.

Turning to `CCCCn1c(=O)c2ccccc2c2cc(C(=O)N(CCC)CCC)ccc21`, the values for the Activity in data set [1] and in data set [2] were 14% and 50%, respectively.

In the case of `CCCCn1c(=O)c2c(c3cc(C(=O)N(C)C4CC4)ccc31)CCCCC2`, the Activity in data set [1] amounted to 1%; in data set [2], 21%.

In the case of `CCCCn1c(=O)c2c(c3cc(C(=O)Nc4ccccc4)ccc31)CCCCC2`, the Activity in data set [2] turned out to be 0%.

`CCN(CC)C(=O)c1ccc2c(c1)c1ccccc1c(=O)n2Cc1ccccc1`: the Activity in data set [2] stood at 0%.

For `CCCCn1c(=O)c2ccccc2c2cc(C(=O)NCc3ccccc3)ccc21`, in data set [2], the Activity came to 0%.

Take `CCCCN1C(=O)c2ccccc2Oc2cc(C(=O)N(CC)CC)ccc21`: the Activity in data set [2] stood at 3%.

For the compound `CCCCn1c(=O)c2ccccc2c2cc(C(=O)NC3CCCCC3)ccc21`, the results for the Activity in data set [1] and in data set [2] were 3% and 11%, respectively.

In the case of `CCCCn1c(=O)c2c(c3cc(C(=O)N(C)C)ccc31)CCCCC2`, the Activity in data set [2] came out at 2%.

In the case of `CCCCn1c(=O)c2c(c3cc(C(=O)NCCO)ccc31)CCCCC2`, in data set [2], the Activity came out at 0%.

Turning to `CCCCCCn1c(=O)c2c(c3cc(C(=O)N(CC)C4CC4)ccc31)CCCCC2`, the Activity in data set [1] was 1%; with HEK293 it was “Toxic”.

Consider `CCN(CC)C(=O)c1ccc2c(c1)c1ccccc1c(=O)n2CCCC(=O)O`, for which the Activity in data set [2] was found to be 0%.

Take `CCCCn1c(=O)c2ccccc2c2cc(C(=O)N3CCOCC3)ccc21`: the Activity in data set [2] came out at 0%.

`CCCCn1c(=O)c2c(c3cc(C(=O)NCCC)ccc31)CCCCC2`: the Activity turned out to be 0% in data set [1] and 36% in data set [2].

Take `CCCCn1c(=O)c2c(c3cc(C(=O)NC)ccc31)CCCCC2`: the results for the Activity in data set [1] and in data set [2] were 0% and 23%, respectively.

As for `CCCCn1c(=O)c2c(c3cc(C(=O)NCC)ccc31)CCCCC2`, the Activity in data set [1] worked out at 0%; in data set [2], 28%.

Regarding `CCCCn1c(=O)c2ccccc2c2cc(C(=O)NC)ccc21`, the Activity in data set [1] worked out at 1%; in data set [2], 24%.

Regarding `CCCCN1C(=O)CCc2cc(C(=O)N(CC)CC)ccc21`, in data set [2], the Activity was found to be 1%.

For `CCN(C(=O)c1ccc2c(c1)c1c(c(=O)n2CCO)CCCCC1)C1CC1`, in data set [2], the Activity was 0%.

`CCCCn1c(=O)c2ccccc2c2cc(C(=O)N(CCO)CCO)ccc21`: the Activity in data set [2] amounted to 0%.

For the compound `CCN(CC)C(=O)c1ccc2c(c1)c1ccccc1c(=O)n2Cc1ccc(OC)cc1`, the results for the Activity in data set [1] and in data set [2] were 0% and 18%, respectively.

In the case of `CCN(C(=O)c1ccc2c(c1)c1c(c(=O)n2CC)CCCCC1)C1CC1`, the result in data set [3] and in data set [4] was Active. In addition, in data set [2], the Activity was found to be 7%.

For `CCN(C(=O)c1ccc2c(c1)c1c(c(=O)n2CCOC)CCCCC1)C1CC1`, in data set [2], the Activity stood at 0%.

On to `CCCC(=O)N1CC2=C(CCCC2)c2cc(C(=O)N(CC)CC)ccc21`, for which the Activity in data set [2] turned out to be 1%.

For the compound `CCN(CC)C(=O)c1ccc2c(c1)c1ccccc1c(=O)n2CC(=O)N(C)C`, the Activity in data set [2] worked out at 0%.

For the compound `CCCCn1c(=O)c2c(c3cc(C(=O)NC4CCCC4)ccc31)CCCCC2`, the Activity in data set [1] was found to be 6%; in data set [2] it was 16%.
